Source: ChEMBL document CHEMBL1143155, “Synthesis and SAR of selective muscarinic acetylcholine receptor subtype 1 (M1 mAChR) antagonists” (Bioorg Med Chem Lett, 2008)
Changes are numbered by the printed parent chain. Activity calls are given as the source filed them. The calls are words filed in the database; no cut-off is given here.

Legend:
[1] = molecular target: T1, Muscarinic acetylcholine receptor M1 (Rattus norvegicus, UniProt P08482); assay: Antagonist activity at rat muscarinic M1 receptor expressed in CHO cells by calcium mobilization assay; type: functional, cell-based
T1 sequence (P08482 whole entry): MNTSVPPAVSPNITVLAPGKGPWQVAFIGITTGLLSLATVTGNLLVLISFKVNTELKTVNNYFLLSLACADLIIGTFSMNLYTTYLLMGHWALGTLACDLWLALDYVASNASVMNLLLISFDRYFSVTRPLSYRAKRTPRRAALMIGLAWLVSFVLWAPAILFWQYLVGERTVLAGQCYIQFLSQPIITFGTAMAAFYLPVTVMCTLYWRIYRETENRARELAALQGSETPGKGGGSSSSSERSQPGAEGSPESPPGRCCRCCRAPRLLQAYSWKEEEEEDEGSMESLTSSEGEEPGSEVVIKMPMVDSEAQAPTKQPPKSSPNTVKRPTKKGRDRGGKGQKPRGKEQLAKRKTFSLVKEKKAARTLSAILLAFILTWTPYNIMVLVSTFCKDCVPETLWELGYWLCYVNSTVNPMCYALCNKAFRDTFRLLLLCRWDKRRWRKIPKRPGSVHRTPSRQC

[2] = molecular target: T2, Muscarinic acetylcholine receptor M2 (Rattus norvegicus, UniProt P10980); assay: Antagonist activity at rat muscarinic M2 receptor expressed in CHO cells by calcium mobilization assay; type: functional, cell-based
T2 sequence (P10980 whole entry): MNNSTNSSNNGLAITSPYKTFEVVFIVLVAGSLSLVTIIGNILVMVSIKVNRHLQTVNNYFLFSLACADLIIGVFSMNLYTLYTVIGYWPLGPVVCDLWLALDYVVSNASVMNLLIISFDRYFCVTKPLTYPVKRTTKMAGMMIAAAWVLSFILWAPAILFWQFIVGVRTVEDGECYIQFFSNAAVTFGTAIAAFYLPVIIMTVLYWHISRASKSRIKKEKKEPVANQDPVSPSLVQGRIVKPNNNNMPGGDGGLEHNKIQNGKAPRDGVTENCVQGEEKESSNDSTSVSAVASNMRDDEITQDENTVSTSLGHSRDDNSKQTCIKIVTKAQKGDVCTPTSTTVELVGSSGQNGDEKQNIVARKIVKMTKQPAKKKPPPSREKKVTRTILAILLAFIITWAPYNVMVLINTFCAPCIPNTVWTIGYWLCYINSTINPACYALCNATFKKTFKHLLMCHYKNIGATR

[3] = molecular target: T3, Muscarinic acetylcholine receptor M3 (Rattus norvegicus, UniProt P08483); assay: Antagonist activity at rat muscarinic M3 receptor expressed in CHO cells by calcium mobilization assay; type: functional, cell-based
T3 sequence (P08483 whole entry): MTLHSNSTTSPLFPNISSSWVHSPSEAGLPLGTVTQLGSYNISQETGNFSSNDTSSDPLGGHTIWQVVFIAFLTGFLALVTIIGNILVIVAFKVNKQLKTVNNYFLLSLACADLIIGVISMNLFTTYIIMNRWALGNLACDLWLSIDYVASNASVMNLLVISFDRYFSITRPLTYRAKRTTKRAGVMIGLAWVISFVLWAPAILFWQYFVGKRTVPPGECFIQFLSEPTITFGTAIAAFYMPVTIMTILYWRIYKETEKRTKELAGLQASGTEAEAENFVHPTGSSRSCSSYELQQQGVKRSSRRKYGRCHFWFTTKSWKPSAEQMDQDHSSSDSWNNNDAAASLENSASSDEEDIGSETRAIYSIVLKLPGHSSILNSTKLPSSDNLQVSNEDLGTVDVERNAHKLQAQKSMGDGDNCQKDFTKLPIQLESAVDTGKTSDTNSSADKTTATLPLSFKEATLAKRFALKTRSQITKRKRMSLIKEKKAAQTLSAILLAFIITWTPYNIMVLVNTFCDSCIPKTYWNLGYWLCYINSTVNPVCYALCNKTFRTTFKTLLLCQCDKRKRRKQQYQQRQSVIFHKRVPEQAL

[4] = molecular target: T4, Muscarinic acetylcholine receptor M4 (Rattus norvegicus, UniProt P08485); assay: Antagonist activity at rat muscarinic M4 receptor expressed in CHO cells by calcium mobilization assay; type: functional, cell-based
T4 sequence (P08485 whole entry): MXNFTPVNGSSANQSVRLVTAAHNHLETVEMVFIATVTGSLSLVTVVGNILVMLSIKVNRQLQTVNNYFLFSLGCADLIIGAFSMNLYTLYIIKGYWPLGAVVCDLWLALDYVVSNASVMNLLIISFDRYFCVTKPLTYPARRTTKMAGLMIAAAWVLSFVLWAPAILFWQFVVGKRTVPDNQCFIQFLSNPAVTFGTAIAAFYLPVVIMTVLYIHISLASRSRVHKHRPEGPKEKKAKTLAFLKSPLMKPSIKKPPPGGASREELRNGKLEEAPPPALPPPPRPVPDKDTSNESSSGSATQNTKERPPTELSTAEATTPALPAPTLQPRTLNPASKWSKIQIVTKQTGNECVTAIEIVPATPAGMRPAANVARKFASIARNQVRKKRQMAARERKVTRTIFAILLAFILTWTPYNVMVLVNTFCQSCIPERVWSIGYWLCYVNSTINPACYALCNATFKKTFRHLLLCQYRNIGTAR

[5] = molecular target: T5, Muscarinic acetylcholine receptor M5 (Rattus norvegicus, UniProt P08911); assay: Antagonist activity at rat muscarinic M5 receptor expressed in CHO cells by calcium mobilization assay; type: functional, cell-based
T5 sequence (P08911 whole entry): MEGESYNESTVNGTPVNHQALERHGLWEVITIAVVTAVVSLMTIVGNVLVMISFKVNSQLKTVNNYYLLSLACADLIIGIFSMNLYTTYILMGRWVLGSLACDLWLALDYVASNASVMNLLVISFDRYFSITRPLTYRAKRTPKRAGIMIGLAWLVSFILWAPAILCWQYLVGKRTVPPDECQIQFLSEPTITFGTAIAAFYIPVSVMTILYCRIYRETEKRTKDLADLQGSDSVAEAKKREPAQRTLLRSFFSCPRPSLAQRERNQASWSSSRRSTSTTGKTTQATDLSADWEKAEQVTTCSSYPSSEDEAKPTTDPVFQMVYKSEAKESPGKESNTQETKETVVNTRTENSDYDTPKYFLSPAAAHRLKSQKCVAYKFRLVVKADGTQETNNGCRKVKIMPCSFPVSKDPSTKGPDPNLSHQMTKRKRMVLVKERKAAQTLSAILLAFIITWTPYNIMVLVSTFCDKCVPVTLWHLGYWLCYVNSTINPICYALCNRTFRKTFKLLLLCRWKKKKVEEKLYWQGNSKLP

Rattus norvegicus [6] = species: Rattus norvegicus; assay: Selectivity for rat muscarinic M1 receptor over rat muscarinic M3 receptor by calcium mobilization assay
Rattus norvegicus [7] = species: Rattus norvegicus; assay: Selectivity for rat muscarinic M1 receptor over rat muscarinic M4 receptor by calcium mobilization assay
Rattus norvegicus [8] = species: Rattus norvegicus; assay: Selectivity for rat muscarinic M1 receptor over rat muscarinic M5 receptor by calcium mobilization assay
[9] = molecular target: T1, Muscarinic acetylcholine receptor M1; assay: Displacement of [3H]NMS from rat muscarinic M1 receptor expressed in CHO cells; type: cell-based
How it was run: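 Competition binding against the orthosteric radioligand [³H]-N-methylscopolamine on rat mAChR subtypes from CHO cell lines, with atropine as positive control. Ki values are averages of three independent experiments.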

[10] = molecular target: T2, Muscarinic acetylcholine receptor M2; assay: Displacement of [3H]NMS from rat muscarinic M2 receptor expressed in CHO cells; type: cell-based
[11] = molecular target: T3, Muscarinic acetylcholine receptor M3; assay: Displacement of [3H]NMS from rat muscarinic M3 receptor expressed in CHO cells; type: cell-based
[12] = molecular target: T4, Muscarinic acetylcholine receptor M4; assay: Displacement of [3H]NMS from rat muscarinic M4 receptor expressed in CHO cells; type: cell-based
[13] = molecular target: T5, Muscarinic acetylcholine receptor M5; assay: Displacement of [3H]NMS from rat muscarinic M5 receptor expressed in CHO cells; type: cell-based
[14] = molecular target: T6, Muscarinic acetylcholine receptor M1 (Homo sapiens) (UniProt P11229); assay: Inhibition of human muscarinic M1 receptor
T6 sequence (whole entry): T1 sequence (P08482 whole entry) with V5A, S254T, S309P, K320R, G337A, V413I

| SMILES | IC50 [1] [µM] | IC50 [2] [µM] | IC50 [3] [µM] | IC50 [4] [µM] | IC50 [5] [µM] | Ratio IC50 (Rattus norvegicus [6]) | Ratio IC50 (Rattus norvegicus [7]) | Ratio IC50 (Rattus norvegicus [8]) | Ki [9] [µM] | Ki [10] [µM] | Ki [11] [µM] | Ki [12] [µM] | Ki [13] [µM] | Activity [14] |
| --- | --- | --- | --- | --- | --- | --- | --- | --- | --- | --- | --- | --- | --- | --- |
| CN1CCN(CC(=O)N2c3ccccc3C(=O)Nc3cccnc32)CC1 |  |  |  |  |  | 20 | 20 | 20 |  |  |  |  |  |  |
| CCCC(=O)Nc1ccc(N2CCN(CC)CC2)c(Cl)c1 | > 150 | > 150 | > 150 | > 150 | > 150 |  |  |  |  |  |  |  |  |  |
| CCCCCC(=O)Nc1ccc(N2CCN(CC)CC2)c(Cl)c1 | 0.49 | > 150 | > 150 | 7.9 | > 150 |  |  |  |  |  |  |  |  | Active |
| CCN1CCN(c2ccc(NC(=O)COc3ccccc3)cc2Cl)CC1 | 3.3 | > 150 | > 150 | > 150 | > 150 | > 45 | > 45 | > 45 |  |  |  |  |  |  |
| CCN1CCN(c2ccc(NC(=O)CC(C)(C)C)cc2Cl)CC1 | > 150 | > 150 | > 150 | > 150 | > 150 |  |  |  |  |  |  |  |  |  |
| CCN1CCN(c2ccc(NC(=O)CCc3ccccc3)cc2Cl)CC1 | 1.1 | 52 | 70 | 18 | 7.6 | 63 | 16 | 6.9 |  |  |  |  |  |  |
| CCN1CCN(c2ccc(NC(=O)Cc3ccc(F)cc3)cc2Cl)CC1 | 5.6 | > 150 | > 150 | > 150 | > 150 | > 26 | > 26 | > 26 |  |  |  |  |  |  |

The remaining compounds from weak to strong by IC50 [1], led by results:

| IC50 [1] [µM] | IC50 [2] [µM] | IC50 [3] [µM] | IC50 [4] [µM] | IC50 [5] [µM] | Ratio IC50 (Rattus norvegicus [6]) | Ratio IC50 (Rattus norvegicus [7]) | Ratio IC50 (Rattus norvegicus [8]) | Ki [9] [µM] | Ki [10] [µM] | Ki [11] [µM] | Ki [12] [µM] | Ki [13] [µM] | Activity [14] | SMILES |
| --- | --- | --- | --- | --- | --- | --- | --- | --- | --- | --- | --- | --- | --- | --- |
| 18.8 | > 150 | > 150 | > 150 | > 150 |  |  |  |  |  |  |  |  |  | CCN1CCN(c2ccc(NC(=O)COCc3ccccc3)cc2Cl)CC1 |
| 5 | > 150 | > 150 | 66 | > 150 |  |  |  |  |  |  |  |  |  | CCN1CCN(c2ccc(NC(=O)c3ccccc3)cc2Cl)CC1 |
| 4.6 | > 150 | > 150 | > 150 | > 150 | > 32 | > 32 | > 32 |  |  |  |  |  |  | CCN1CCN(c2ccc(NC(=O)C3CCCCC3)cc2Cl)CC1 |
| 1.15 | 29 | 24 | 20 | 13 |  |  |  |  |  |  |  |  |  | CCN1CCN(c2ccc(NC(=O)[C@H]3C[C@@H]3c3ccccc3)cc2Cl)CC1 |
| 0.58 |  |  | 5.1 |  |  |  |  |  |  |  |  |  | Active | CCCCOc1cccc(C(=O)Nc2ccc(N3CCN(CC)CC3)c(Cl)c2)c1 |
| 0.44 | 3.5 | 3.1 | > 150 | 1.1 | 7 | > 340 | 2.4 | 0.0127 | 0.338 | 0.0748 | 0.445 | 0.0857 |  | CCN1CCN(c2ccc(NC(=O)CCC3CCCC3)cc2Cl)CC1 |
